Experimental data: ChEMBL document CHEMBL2346664, “Synthesis, characterization and in vitro anticancer evaluation of novel 1,2,4-triazolin-3-one derivatives” (2013)
The source made the active and inactive calls. No cut-off for these calls is given here.

Tests used:
[1] = Growth inhibition of human […] cells after 48 hrs by sulforhodamine B assay; type: functional
How it was run: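 NCI 60-cell-line five-dose screen at 0.01, 0.1, 1, 10 and 100 µM final. Cells were plated at 5,000–40,000/well and grown 24 h at 37 °C, 5% CO2, then exposed to drug continuously for 48 h. Adherent cells were fixed with cold TCA (10% final) and stained with SRB; absorbance read at 515 nm. GI50 is the concentration where [(Ti-Tz)/(C-Tz)]×100 = 50, with Tz plates fixed at drug addition.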

[2] = system: HOP-62; experiment: Growth inhibition of human HOP62 cells after 48 hrs by sulforhodamine B assay; type: functional; details: HOP-62, 48 h
How it was run: (§1)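 NCI 60-cell-line five-dose screen. Cells were plated at 5,000–40,000/well by doubling time and grown 24 h at 37 °C, 5% CO2. Time-zero plates were TCA-fixed. Drug from DMSO stock was tested at 0.01, 0.1, 1, 10 and 100 µM final for 48 h continuous exposure. Read-out was SRB at 515 nm. GI50 is the concentration giving 50% reduction in net protein increase versus untreated control.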

[3] = system: MDA-MB-468; experiment: Growth inhibition of human MDA-MB-468 cells assessed as cell growth at 10 '-8 M after 48 hrs by sulforhodamine B assay; type: functional; details: MDA-MB-468, 48 h, read-out: Activity
[4] = system: UACC-62; experiment: Growth inhibition of human UACC62 cells assessed as growth inhibition at 10 uM after 48 hrs by sulforhodamine B assay; type: functional; details: UACC-62, 48 h, read-out: GI
[5] = system: UACC-62; experiment: Growth inhibition of human UACC62 cells assessed as cell growth at 10 '-5 M after 48 hrs by sulforhodamine B assay; type: functional; details: UACC-62, 48 h, read-out: Activity
[6] = system: UACC-257; experiment: Growth inhibition of human UACC257 cells after 48 hrs by sulforhodamine B assay; type: functional; details: UACC-257, 48 h
How it was run: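 NCI 60-cell-line five-dose screen over 0.01, 0.1, 1, 10 and 100 µM, with 48 h continuous exposure at 37 °C and 5% CO2 after 24 h pre-incubation (5,000–40,000 cells/well). Cells were TCA-fixed (10% final for adherent, 16% for suspension), stained with SRB and read at 515 nm. GI50 was solved from [(Ti−Tz)/(C−Tz)]×100 = 50 against time-zero plates.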

[7] = system: 786-0; experiment: Growth inhibition of human 786-0 cells assessed as cell growth at 10 '-6 M after 48 hrs by sulforhodamine B assay; type: functional; details: 786-0, 48 h, read-out: Activity
How it was run: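 Percent growth at each of the five concentrations of the 48 h continuous-exposure NCI SRB screen. Drug stocks were in DMSO at 400× the top final concentration and diluted in medium with gentamicin. Growth was calculated as [(Ti-Tz)/(C-Tz)]×100 when Ti ≥ Tz, or [(Ti-Tz)/Tz]×100 when Ti < Tz. Tz plates were fixed at drug addition; untreated wells served as control. Absorbance was read at 515 nm.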

[8] = system: SF-268; experiment: Growth inhibition of human SF268 cells assessed as cell growth at 10 '-5 M after 48 hrs by sulforhodamine B assay; type: functional; details: SF-268, 48 h, read-out: Activity
[9] = system: COLO 205; experiment: Growth inhibition of human COLO205 cells after 48 hrs by sulforhodamine B assay; type: functional; details: COLO 205, 48 h; how it was run: as §1
[10] = system: SN12C; experiment: Growth inhibition of human SN12C cells assessed as growth inhibition at 10 uM after 48 hrs by sulforhodamine B assay; type: functional; details: read-out: GI
[11] = system: MDA-MB-468; experiment: Growth inhibition of human MDA-MB-468 cells assessed as cell growth at 10 '-4 M after 48 hrs by sulforhodamine B assay; type: functional; details: MDA-MB-468, 48 h, read-out: Activity
[12] = system: NCI-H460; experiment: Growth inhibition of human NCI-H460 cells assessed as cell growth at 10 '-7 M after 48 hrs by sulforhodamine B assay; type: functional; details: NCI-H460, 48 h, read-out: Activity
[13] = system: KM12; experiment: Growth inhibition of human KM12 cells assessed as cell growth at 10 '-4 M after 48 hrs by sulforhodamine B assay; type: functional; details: KM12, 48 h, read-out: Activity
[14] = system: RXF 393; experiment: Growth inhibition of human RXF393 cells assessed as cell growth at 10 '-4 M after 48 hrs by sulforhodamine B assay; type: functional; details: RXF 393, 48 h, read-out: Activity
[15] = system: UACC-257; experiment: Growth inhibition of human UACC257 cells assessed as cell growth at 10 '-4 M after 48 hrs by sulforhodamine B assay; type: functional; details: UACC-257, 48 h, read-out: Activity
[16] = system: NCI-H226; experiment: Growth inhibition of human NCI-H226 cells assessed as growth inhibition at 10 uM after 48 hrs by sulforhodamine B assay; type: functional; details: NCI-H226, 48 h, read-out: GI
[17] = system: OVCAR-4; experiment: Growth inhibition of human OVCAR4 cells assessed as cell growth at 10 '-7 M after 48 hrs by sulforhodamine B assay; type: functional; details: OVCAR-4, 48 h, read-out: Activity
[18] = system: MCF7; experiment: Growth inhibition of human MCF7 cells assessed as cell growth at 10 '-8 M after 48 hrs by sulforhodamine B assay; type: functional; details: MCF7, 48 h, read-out: Activity
[19] = system: SNB-19; experiment: Growth inhibition of human SNB19 cells assessed as cell growth at 10 '-4 M after 48 hrs by sulforhodamine B assay; type: functional; details: SNB-19, 48 h, read-out: Activity
[20] = system: Malme-3M; experiment: Growth inhibition of human MALME-3M cells assessed as growth inhibition at 10 uM after 48 hrs by sulforhodamine B assay; type: functional; details: read-out: GI
[21] = system: HCT-116; experiment: Growth inhibition of human HCT116 cells assessed as cell growth at 10 '-5 M after 48 hrs by sulforhodamine B assay; type: functional; details: HCT-116, 48 h, read-out: Activity
[22] = system: UO-31; experiment: Growth inhibition of human UO31 cells assessed as cell growth at 10 '-5 M after 48 hrs by sulforhodamine B assay; type: functional; details: UO-31, 48 h, read-out: Activity
[23] = system: HL-60(TB); experiment: Growth inhibition of human HL-60(TB) cells assessed as growth inhibition at 10 uM after 48 hrs by sulforhodamine B assay; type: functional, cell-based
How it was run: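 NCI DTP single high-dose primary screen at 10^-5 M across 60 human tumour lines. Growth percent of treated cells is taken relative to untreated controls: values of 0–100 indicate growth inhibition and values below 0 indicate cytotoxicity. Both growth percent and percentage growth inhibition are reported.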

[24] = system: SNB-19; experiment: Growth inhibition of human SNB19 cells assessed as cell growth at 10 '-7 M after 48 hrs by sulforhodamine B assay; type: functional; details: SNB-19, 48 h, read-out: Activity
[25] = system: Malme-3M; experiment: Growth inhibition of human MALME-3M cells assessed as cell growth at 10 '-4 M after 48 hrs by sulforhodamine B assay; type: functional; details: read-out: Activity
[26] = system: SF-268; experiment: Growth inhibition of human SF268 cells assessed as cell growth at 10 '-7 M after 48 hrs by sulforhodamine B assay; type: functional; details: SF-268, 48 h, read-out: Activity
[27] = read-out: LD50 (the source's name)

In the case of `Cc1cc(=O)oc2cc(OCCn3c(C)nn(-c4ccc(Cl)cc4)c3=O)ccc12`, the GI50 [1] is reported as 5700 nM, the TGI [1] is reported as over 1000 nM and the CC50 [1, 27] is reported as over 1000 nM. The GI50 [2] was 3050 nM, the TGI [2] was 3290 nM and the CC50 [2, 27] was over 1000 nM. For the same compound, the growth at 0.01 µM [3] was 94%, the inhibition of growth at 10 µM [4] was 56.7% and the growth at 10 µM [5] was 24%. It also gave a TGI [6] of over 1000 nM, a CC50 [6, 27] of over 1000 nM and a growth at 1 µM [7] of 97%. The growth at 10 µM [8] was 52%, the GI50 [9] was 2390 nM and the TGI [9] was 7340 nM. It also gave a CC50 [9, 27] of over 1000 nM, an inhibition of growth at 10 µM [10] of 48.2% and a growth at 100 µM [11] of -5%. It also gave a growth at 0.1 µM [12] of 99%, a growth at 100 µM [13] of 12% and a growth at 100 µM [14] of -21%. For the same compound, the growth at 100 µM [15] was 53%, the inhibition of growth at 10 µM [16] was 49.9% and the growth at 0.1 µM [17] was 90%. For the same compound, the growth at 0.01 µM [18] was 98%, the growth at 100 µM [19] was 20% and the inhibition of growth at 10 µM [20] was 67.1%. The growth at 10 µM [21] was 21%, the growth at 10 µM [22] was 51% and the “growth inhibition (GI)” value [23] was “Active”. It also gave a growth at 0.1 µM [24] of 89%, a growth at 100 µM [25] of 41% and a growth at 0.1 µM [26] of 99%.
